Calls of active or inactive are those of the source. The rule behind the calls is not given here.
Assays:
[1] = biological target: T1, Fatty-acid amide hydrolase 1 (Rattus norvegicus, UniProt P97612); experiment: Inhibition of rat brain FAAH assessed by measuring [14C]anandamide hydrolysis after 30 mins
T1 sequence (P97612 whole entry): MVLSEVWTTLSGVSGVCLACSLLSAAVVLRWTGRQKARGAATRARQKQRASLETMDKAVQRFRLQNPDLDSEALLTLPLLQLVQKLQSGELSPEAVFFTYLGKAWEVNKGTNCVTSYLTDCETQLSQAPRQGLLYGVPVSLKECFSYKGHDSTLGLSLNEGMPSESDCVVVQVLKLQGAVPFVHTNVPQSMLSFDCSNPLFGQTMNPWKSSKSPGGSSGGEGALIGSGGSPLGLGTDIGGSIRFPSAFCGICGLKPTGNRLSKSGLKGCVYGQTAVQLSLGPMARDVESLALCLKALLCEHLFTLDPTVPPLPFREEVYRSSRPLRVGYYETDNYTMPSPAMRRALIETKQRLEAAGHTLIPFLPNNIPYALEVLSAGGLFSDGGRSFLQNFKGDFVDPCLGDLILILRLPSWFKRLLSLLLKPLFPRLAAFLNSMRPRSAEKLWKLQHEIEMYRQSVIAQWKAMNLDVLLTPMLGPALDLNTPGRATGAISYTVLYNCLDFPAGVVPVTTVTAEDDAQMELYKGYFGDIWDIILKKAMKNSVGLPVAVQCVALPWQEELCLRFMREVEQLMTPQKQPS

[2] = biological target: Transient receptor potential cation channel subfamily V member 1 (Homo sapiens, UniProt Q8NER1); experiment: Antagonist activity at human recombinant TRPV1 receptor expressed in HEK293 cells assessed as inhibition of capsaicin-induced intracellular calcium elevation; format: functional, cell-based
Procedure, shortened: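 Stably transfected HEK293 cells grown in MEM with nonessential amino acids, 10% FCS, 0.2 mM glutamine, 37 °C. Plated on poly-L-lysine a day before. Loaded 2 h at 25 °C with 4 µM Fluo-3 AM, washed, trypsinized, resuspended in Tyrode pH 7.4.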

[3] = tested on: Mus musculus; experiment: Antinociceptive activity in ip dosed mouse assessed as inhibition of formalin-induced hyperalgesia; format: functional, organism-based
Procedure, shortened: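 Mice given compound ip 15 min before 1.25% formalin into the dorsal hind paw (n = 8–10 per group). Doses were 0.3–5 or 1–10 mg/kg. Some groups also got AM251 or AM630 (3 mg/kg ip) or I-RTX (0.1–0.2 mg/kg ip) 5 min earlier. Lifting, licking, flinching and similar behaviour timed every 5 min for 60 min. IC50 estimated at 40 min post-formalin.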

[4] = tested on: RBL-2H3; experiment: Inhibition of anandamide uptake in RBL-2H3 cells upto 25 uM after 5 mins by anandamide membrane transport assay; format: functional, cell-based; settings: Rattus norvegicus
[5] = biological target: T2, Fatty-acid amide hydrolase 1 (Rattus norvegicus) (UniProt P97612); settings: at 50 µM
T2 sequence (whole entry): T1 sequence (P97612 whole entry)

Transient receptor potential cation channel subfamily V member 1, sequence (Q8NER1 whole entry): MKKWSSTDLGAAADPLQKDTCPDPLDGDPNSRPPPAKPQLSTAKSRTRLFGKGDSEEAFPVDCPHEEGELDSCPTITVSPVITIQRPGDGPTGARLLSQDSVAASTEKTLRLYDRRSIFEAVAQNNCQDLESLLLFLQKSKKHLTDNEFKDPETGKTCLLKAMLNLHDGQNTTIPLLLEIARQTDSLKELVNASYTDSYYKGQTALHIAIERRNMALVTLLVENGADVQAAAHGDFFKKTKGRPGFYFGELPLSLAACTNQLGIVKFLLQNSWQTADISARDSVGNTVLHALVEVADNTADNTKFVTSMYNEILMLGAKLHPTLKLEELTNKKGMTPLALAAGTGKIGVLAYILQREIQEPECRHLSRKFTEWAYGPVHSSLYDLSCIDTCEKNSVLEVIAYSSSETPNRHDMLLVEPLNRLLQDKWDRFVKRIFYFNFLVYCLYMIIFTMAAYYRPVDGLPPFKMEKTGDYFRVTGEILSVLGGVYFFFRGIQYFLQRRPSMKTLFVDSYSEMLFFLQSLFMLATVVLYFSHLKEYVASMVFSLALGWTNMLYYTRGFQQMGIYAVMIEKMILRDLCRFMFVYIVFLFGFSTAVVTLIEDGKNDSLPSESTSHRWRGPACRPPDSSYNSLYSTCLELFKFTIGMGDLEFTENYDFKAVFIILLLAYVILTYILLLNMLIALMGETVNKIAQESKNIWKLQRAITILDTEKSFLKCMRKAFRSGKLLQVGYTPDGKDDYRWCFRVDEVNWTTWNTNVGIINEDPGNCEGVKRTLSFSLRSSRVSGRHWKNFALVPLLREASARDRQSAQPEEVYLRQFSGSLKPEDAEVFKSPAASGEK

SMILES | IC50 [1] [µM] | IC50 [2] [µM] | IC50 [3] [mg/kg] | Activity [4] | inhibition [5] [%]
CCCCC/C=C\C/C=C\CCCCCCCC(=O)NCCc1c[nH]c2ccc(O)cc12 | 30 | 1.82 | – | – | –
O=C(CCCCCCCc1ccccc1)NCCc1c[nH]c2ccc(O)cc12 | 34 | 2.13 | – | – | –
CCCCC/C=C\C/C=C\C/C=C\C/C=C\CCCCOC(=O)NCCc1c[nH]c2ccc(O)cc12 | > 50 | 2.82 | – | – | –
O=C(NCCc1c[nH]c2ccc(O)cc12)Oc1cccc(I)c1 | 1.8 | > 10 | – | – | –
O=C(Cc1cccc(-c2ccccc2)c1)NCCc1c[nH]c2ccc(O)cc12 | > 50 | 0.43 | 5 | – | –
CC/C=C\C/C=C\C/C=C\CCCCCCCC(=O)NCCc1c[nH]c2ccc(O)cc12 | 10 | 0.47 | – | – | –
CCCCC/C=C\C/C=C\C/C=C\CCCCCOC(=O)NCCc1c[nH]c2ccc(O)cc12 | > 50 | > 10 | – | – | –
O=C(NCCc1ccc(-c2ccccc2)cc1)NCCc1c[nH]c2ccc(O)cc12 | > 50 | > 10 | – | – | –
CCCCCc1cccc(OC(=O)NCCc2c[nH]c3ccc(O)cc23)c1 | 3.6 | 2.4 | – | inactive | –
O=C(NCCc1c[nH]c2ccc(O)cc12)Oc1ccc2ccccc2c1 | 10 | > 10 | – | inactive | –
CCCCCc1cccc(-c2cccc(CCCC(=O)NCCc3c[nH]c4ccc(O)cc34)c2)c1 | 50 | > 10 | – | – | –
O=C(NCCc1ccc(Cl)cc1)NCCc1c[nH]c2ccc(O)cc12 | > 50 | > 10 | – | – | –
CCCCCCCC/C=C\CCCCCCCC(=O)NCCc1c[nH]c2ccc(O)cc12 | > 50 | 2.57 | – | – | –
CCCCC/C=C\C/C=C\C/C=C\C/C=C\CCCC(=O)NCCc1c[nH]c2ccc(O)cc12 | 8 | 0.27 | 0.5 | – | –
CCCCCc1cccc(NC(=O)NCCc2c[nH]c3ccc(O)cc23)c1 | > 50 | 2.63 | – | – | –
O=C(NCCc1c[nH]c2ccc(O)cc12)Oc1ccc(Cl)cc1 | 6.8 | > 10 | – | – | –
O=C(NCCc1ccccc1)NCCc1c[nH]c2ccc(O)cc12 | > 50 | > 10 | – | – | –
CC/C=C\C/C=C\C/C=C\CCCCCCCCOC(=O)NCCc1c[nH]c2ccc(O)cc12 | > 50 | > 10 | – | – | –
O=C(NCCc1c[nH]c2ccc(O)cc12)Oc1ccc(C(F)(F)F)cc1 | 6.4 | > 10 | – | – | –
O=C(NCCc1c[nH]c2ccc(O)cc12)Nc1cccc(-c2ccccc2)c1 | > 50 | 0.72 | – | – | –

SMILES | IC50 [1] [µM] | IC50 [2] [µM] | IC50 [3] [mg/kg] | Activity [4] | inhibition [5] [%]
O=C(NCCc1ccc(Oc2ccccc2)cc1)NCCc1c[nH]c2ccc(O)cc12 | > 50 | > 10 | – | – | –
CCCCCCCCCCC(=O)NCCc1c[nH]c2ccc(O)cc12 | > 50 | 0.76 | – | – | –
CC(C)(C)c1ccc(CNC(=O)NCCc2c[nH]c3ccc(O)cc23)cc1 | 50 | 3.8 | – | – | –
CCCCC/C=C\C/C=C\C/C=C\CCCCC(=O)NCCc1c[nH]c2ccc(O)cc12 | 10 | 0.95 | – | – | –
CCCCCc1ccc2ccc(CCCC(=O)NCCc3c[nH]c4ccc(O)cc34)cc2c1 | 50 | > 10 | – | – | –
O=C(NCCc1c[nH]c2ccc(O)cc12)Oc1ccc(OCc2ccccc2)cc1 | 1.17 | > 10 | – | inactive | –
O=C(NCCc1c[nH]c2ccc(O)cc12)Oc1cccc(C(F)(F)F)c1 | 2.2 | > 10 | – | – | –
CCCCCCCCCCCC(=O)NCCc1c[nH]c2ccc(O)cc12 | > 50 | 0.74 | – | – | –
O=C(NCCc1c[nH]c2ccc(O)cc12)Oc1ccc(I)cc1 | 5 | > 10 | – | – | –
CCCCCc1cccc(CC(=O)NCCc2c[nH]c3ccc(O)cc23)c1 | > 50 | 0.24 | – | – | –
O=C(CCCCCCCCc1ccccc1)NCCc1c[nH]c2ccc(O)cc12 | 30 | 0.68 | – | – | –
O=C(NCCc1c[nH]c2ccc(O)cc12)Oc1cccc(-c2ccccc2)c1 | 0.5 | > 10 | 4 | inactive | –
CCCCC/C=C\C/C=C\CCCCCCCCOC(=O)NCCc1c[nH]c2ccc(O)cc12 | > 50 | > 10 | – | – | –
O=C(CCCCC1CCSS1)NCCc1c[nH]c2ccc(O)cc12 (racemic) | > 50 | > 10 | – | – | –
C=C(C)[C@]12C[C@@H](C)[C@@]34O[C@](Cc5ccccc5)(O[C@@H]1[C@@H]3C=C(COC(=O)Cc1cc(I)c(O)c(OC)c1)C[C@]1(O)C(=O)C(C)=C[C@@H]41)O2 | – | – | – | – | < 10
O=C(NCCc1c[nH]c2ccc(O)cc12)Oc1cccc(Cl)c1 | 1.9 | > 10 | – | – | –
CC(C)(C)c1cccc(OC(=O)NCCc2c[nH]c3ccc(O)cc23)c1 | 3.7 | > 10 | – | – | –
CC(C)(C)c1ccc(OC(=O)NCCc2c[nH]c3ccc(O)cc23)cc1 | > 10 | 5.25 | – | – | –
O=C(CCCCCCc1ccccc1)NCCc1c[nH]c2ccc(O)cc12 | > 50 | 9.12 | – | – | –

Reference: ChEMBL document CHEMBL1138335, “New N-arachidonoylserotonin analogues with potential "dual" mechanism of action against pain” (J Med Chem, 2007)
